Assay results collected from several papers.
Lines come from different studies, so protocols differ.
Target: MAP kinase-interacting serine/threonine-protein kinase 1 (MKNK1, Homo sapiens, UniProt Q9BUB5)

CC/C(=N\NC(=O)NCc1cccc(O)c1)c1ccc(O)c(C)c1O
inhibition (enzyme activity; inhibitor; 0.1 µM): 0.4%

COc1cc(Nc2c(C#N)cnc3cc(OCCCN4CCN(C)CC4)c(OC)cc23)c(Cl)cc1Cl
remaining signal (cell-free assay; 0.5 µM): 96.9%

Nc1ncnc2occ(-c3ccc(NC(=O)Nc4cc(C(F)(F)F)ccc4F)cc3)c12
remaining signal (cell-free assay; inhibitor; 20 µM): 0%

O=C(CSc1nc2nccnc2c(=O)n1CCc1ccccc1)Nc1nccs1
inhibition (enzyme activity; inhibitor; 10 µM): 1%

COc1cc(/C=C/C(=O)CC(=O)/C=C/c2ccc(O)c(OC)c2)ccc1O
activity vs control (enzyme activity; inhibitor; 1 µM): 112%

CC(C)(O)[C@H]1CC[C@H](Nc2ccc3ncc(-c4cccc(C(F)(F)F)c4)n3n2)CC1
remaining activity (enzyme activity; inhibitor; 1 µM): 73.7%

CC(C)(C)c1nc2c(s1)c1nc(N)ncc1c1ccc(NS(=O)(=O)c3c(F)cccc3F)c(F)c12
remaining activity (enzyme activity; inhibitor; radiometric; 1 µM): 117%

COc1ccc2c(c1)O[C@H](c1ccc(OC)c(OC)c1)C[C@@H]2NC(=O)C1(c2ccc3c(c2)OC(F)(F)O3)CC1
remaining binding (cell-free assay; competition with immobilised ligand; 1 µM): 81%

O=C1Nc2ccc(Cl)cc2C1=Cc1cc(Cl)c(O)c(Cl)c1
remaining signal (cell-free assay; 0.5 µM): 103%

COc1cc(Nc2cnc(C#N)c(O[C@H](C)CN(C)C)n2)ncc1-c1cnn(C)c1
remaining activity (enzyme activity; inhibitor; radiometric; 10 µM): 90%

Cc1nc(C2CCN(C(=O)c3ccc(OC(F)(F)F)cc3N)CC2)c2ncc(N3CCN(C)CC3)cc2n1
remaining binding (cell-free assay; competition with immobilised ligand; 1 µM): 100%

Oc1cccc(-c2nc(N3CCOCC3)c3oc4ncccc4c3n2)c1
remaining activity (enzyme activity; inhibitor; 10 µM): 97%

Nc1nc(Nc2ccccc2)sc1C(=O)c1c(F)cccc1F
remaining activity (enzyme activity; inhibitor; 10 µM): 110%

O=C(Nc1cnn(-c2csc(C(=O)NC3COC3)c2)c1)Nc1c(F)cccc1Cl
remaining activity (enzyme activity; inhibitor; 5 µM): 103%

FC(F)(F)c1ccc2c(c1)nc(-c1cccnc1)n2C1CC1
remaining binding (cell-free assay; competition with immobilised ligand; 1 µM): 100%

CC(C)(C)C(=O)c1sc(NC2CCCCC2)nc1N
remaining activity (enzyme activity; inhibitor; 10 µM): 105%

CNCc1ccccc1-c1csc([C@H](C)Nc2nc(C)nc3cc(OC)c(OC)cc23)c1
remaining binding (cell-free assay; competition with immobilised ligand; 1 µM): 91%

FC(F)(F)Oc1cccc(-c2cnc3ccc(-c4ccncc4)nn23)c1
activity vs control (enzyme activity; inhibitor; radiometric; 5 µM): 72%

CN(C)c1ncnc(-c2ccc3nc(Nc4cc(CN5CCN(C(=O)CC(F)(F)F)CC5)ccn4)[nH]c3c2)c1Cl
remaining binding (cell-free assay; competition with immobilised ligand; 1 µM): 62%

CC[C@H](CO)Nc1nc(NCc2ccccc2)c2ncn(C(C)C)c2n1
remaining signal (cell-free assay; 0.5 µM): 96.4%

Cn1nc(C(=O)NCc2ccc(C(=O)O)cc2)cc1-c1ccc2[nH]ccc2c1
remaining binding (cell-free assay; competition with immobilised ligand; 0.1 µM): 100%

COc1cc2ncnc(Nc3ccc(Oc4ccccc4)cc3C)c2cc1OC
inhibition (enzyme activity; inhibitor; 1 µM): 2%
